From PubChem BioAssay
Shown are actives, neighbours in structure and some others; about 4.7% of the full set was active somewhere.
RGS4 block – RGS4 inhibitors, primary screen, cell-based, HEK293 M3R inducible RGS4, calcium flux; Regulator of G-protein signaling 4 (Homo sapiens), P49798; Fluo-4 calcium flux; stronger effect = higher value; triggered by carbachol at its EC20; B-score at 10 µM; hit rate 0.45% among 310,000; AID 463165, 2010;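 active = B-score, a plate-corrected calcium signal, over three deviations above library mean, with baseline fluorescence within five deviations of library mean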;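 note: RGS4 expression induced by doxycycline in cells with stable M3 receptor; B-score is computed from the integrated fluorescence ratio over baseline after carbachol; higher B-score means a larger calcium signal and so more RGS4 inhibition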
Target sequence (P49798 whole entry, looked up): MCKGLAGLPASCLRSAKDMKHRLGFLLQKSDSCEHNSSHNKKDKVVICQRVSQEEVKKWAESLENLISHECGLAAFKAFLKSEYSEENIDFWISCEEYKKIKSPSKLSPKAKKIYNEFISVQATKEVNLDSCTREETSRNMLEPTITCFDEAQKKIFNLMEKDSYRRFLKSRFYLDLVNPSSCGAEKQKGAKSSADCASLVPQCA
MrgX1 antag – antagonists of human MrgX1 receptor, primary screen, HEK293 cells, Fluo-4 calcium flux; Mas-related G-protein coupled receptor member X1 (Homo sapiens), Q96LB2; BAM8-22 antagonism; stronger effect = lower value; B-score at 10 µM; hit rate 1.3% among 310,000; AID 588676, 2011;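 active = calcium-response B-score plate-corrected more than 3 library SD below zero, starting fluorescence within 5 deviations, no agonist response on first addition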;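 note: peak minus trough fluorescence over baseline after final BAM8-22 challenge near maximal dose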
Target sequence (Q96LB2 whole entry, looked up): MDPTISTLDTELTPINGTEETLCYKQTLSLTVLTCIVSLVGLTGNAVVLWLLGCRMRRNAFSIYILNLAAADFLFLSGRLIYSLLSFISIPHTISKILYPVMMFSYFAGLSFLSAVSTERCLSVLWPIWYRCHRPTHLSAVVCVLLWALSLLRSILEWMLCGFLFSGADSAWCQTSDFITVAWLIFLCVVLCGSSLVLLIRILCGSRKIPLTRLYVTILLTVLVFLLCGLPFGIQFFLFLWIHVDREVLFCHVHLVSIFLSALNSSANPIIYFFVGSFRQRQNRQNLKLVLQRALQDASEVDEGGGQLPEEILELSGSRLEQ
MrgX1 allo act – positive allosteric modulators of MrgX1, primary screen, HEK293 cells, Fluo-4 calcium flux; Mas-related G-protein coupled receptor member X1 (Homo sapiens), Q96LB2; FDSS; stronger effect = higher value; B-score at 10 µM; hit rate 0.63% among 310,000;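 active = plate-corrected calcium response at least 3 library SD above typical, normal starting fluorescence, not activating the receptor alone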;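 note: compound read alongside a low EC10 to EC30 dose of BAM8-22 agonist; peak minus trough fluorescence over baseline measured at the second addition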
RGS4 act – RGS4 potentiators or activators, primary screen, cell-based, HEK293 M3R inducible RGS4, calcium flux. carbachol calcium flux Fluo4; stronger effect = lower value. B-score at 10 µM. hit rate 0.92% among 310,000;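 active = B-score of the integrated calcium signal more than 4 SD below the library mean, with starting fluorescence not abnormally high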;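 note: negative B-score means reduced calcium response which marks RGS4 activation or potentiation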
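Assay system: Inducible-RGS4 HEK293 cells carrying M3 receptor | Schedule: Compound preincubation 20 min at room temperature before agonist | Signal: Kinetic calcium fluorescence imaging with Fluo4-AM dye, 2 µM | Read-out basis: B score from integrated fluorescence ratio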
MrgX1 ag – agonists of human MrgX1 receptor, primary screen, HEK293 cells, Fluo-4 calcium flux; hit rate 0.44% among 310,000; Fluo-4 calcium fluorescence, agonist mode; stronger effect = higher value; Mas-related G-protein coupled receptor member X1 (Homo sapiens), Q96LB2; B-score at 10 µM;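 active = calcium response B-score plate-corrected fluorescence ratio at least 3 library SD, with starting fluorescence B-score inside 5 SD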
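Test system: HEK293 cells stably expressing human MrgX1 receptor; Input: fifteen thousand cells per well; Dosing: compound delivered in addition one of three; Schedule: overnight seeding, then 1 h dark dye loading; Technique: Fluo-4 NW calcium fluorescence; Measure: B-scored fluorescence response ratio; Controls: positive and negative controls per plate.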
KCC2 mod – KCC2 cotransporter modulators, thallium flux, primary screen, cell-based, HEK293 KCC2, FluoZin-2 fluorescence, MLSMR. Solute carrier family 12 member 5 (Homo sapiens), Q9H2X9. KCC2 cells, thallium flux FluoZin-2 fluorescence. B-score of Tl+ flux slope (higher = more flux/activation; lower = inhibition) at 10 µM. hit rate 2.2% among 190,000. AID 1456, 2008;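 active = thallium flux slope and its plate-corrected score both differing from the plate sample mean at a set confidence after two filtering rounds, in either direction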;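 note: slope of fluorescence scaled to starting intensity during 10 to 20 s after thallium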
KCC2 secondary – KCC2 modulators in sodium-free buffer, confirmation, cell-based, HEK293 KCC2, thallium flux, secondary assay; shares compounds with KCC2 mod; hit rate 15% among 3,700; FluoZin2 fluorescence; stronger effect = higher value; normalised thallium flux (F/F0 slope) at 10 µM; AID 1713, 2009;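 active = thallium flux slope above the same plate's solvent-only control mean plus 3 SD; inconclusive = the two replicate wells disagree; inactive = no significant difference from solvent-only control wells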
KCC2 bumet counter – thallium flux persisting under bumetanide in KCC2 cells, confirmation, counter-screen for KCC2 modulator project, cell-based, HEK293 KCC2, FluoZin2, secondary assay 3; shares compounds with KCC2 mod; HEK293-KCC2 + bumetanide/ouabain; stronger effect = higher value; normalized thallium flux at 10 µM; hit rate 49% among 3,700; AID 1714, 2009;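 active = thallium entry rate above the same plate's blocked-transporter control wells by more than 3 SD; inconclusive = the two repeat wells disagree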;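 note: raw slope of fluorescence over initial fluorescence between 10 and 20 s after thallium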
KCC2 secondary2 – KCC2 modulators without ouabain present, confirmation, cell-based, HEK293 KCC2, thallium flux, FluoZin2, secondary assay 2. shares compounds with KCC2 mod. normalized thallium flux at 10 µM. thallium flux FluoZin2 fluorescence; actives lie on both sides; F/F0 rise rate, 10–20 s post-thallium. AID 1715, 2009. hit rate 23% among 3,700;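 active = thallium flux slope more than 3 SD above or below the plate's solvent-only control mean, mostly below; inconclusive = the two repeat wells disagreed; inactive = no significant shift from solvent-only controls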;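 note: raw slope with 0.1% DMSO as baseline and bumetanide as block control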
HEK293 Tl flux – thallium flux modulation in parental HEK cells, confirmation, counter-screen for KCC2 modulator project, cell-based, counterscreen 1; shares compounds with KCC2 mod; HEK293 parental cells, thallium flux FluoZin2, ouabain; baseline-ratio fluorescence slope, 10–20 s after thallium; thallium flux rate (normalised fluorescence) at 10 µM; hit rate 46% among 3,700; AID 1716, 2009;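 active = thallium flux rate significantly above the same plate's solvent-only control wells, beyond their mean plus 3 SD; inconclusive = the two replicate wells gave conflicting results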
KCC2 ouabain – KCC2 inhibitors and activators, ouabain retest, confirmation, HEK-KCC2 cells; hit rate 48% among 3,700; shares compounds with KCC2 mod; raw Tl+ flux slope (below DMSO = inhibition, above = activation) at 10 µM; HEK293-KCC2, thallium flux FluoZin2 fluorescence; bidirectional: low = inhibitor, high = activator;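 active = thallium flux slope beyond 3 SD from same-plate DMSO control mean in most replicates, usually higher, sometimes lower; inconclusive = repeat tests gave conflicting results; inactive = no significant difference from controls in most replicates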;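 note: slope of initial-normalized fluorescence between seconds 10 and 20 after thallium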
HEK293 Tl flux2 – native HEK Tl+ uptake effects, second counter-screen – HEK cells, counterscreen 2, counter-screen for KCC2 modulator project, confirmation; shares compounds with KCC2 mod; HEK293 parental, thallium flux FluoZin-2 fluorescence slope; thallium flux slope at 10 µM; hit rate 33% among 3,700;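 active = thallium flux slope above the same plate's solvent-control mean plus 3 SD in both duplicate wells; inconclusive = duplicate wells that disagreed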;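 note: run without ouabain in cells lacking the KCC2 cotransporter; slope of fluorescence scaled to its starting value between 10 and 20 s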
An asterisk follows results filed as active; i = inactive; u = inconclusive; x = not tested or not shown.

SMILES	RGS4 block	MrgX1 antag	MrgX1 allo act	RGS4 act	MrgX1 ag	KCC2 mod	KCC2 secondary	KCC2 bumet counter	KCC2 secondary2	HEK293 Tl flux	KCC2 ouabain	HEK293 Tl flux2
NC(=O)SCC(=O)Nc1ccc(Cl)c(Cl)c1	x	i	i	x	i	x	0.0073	0.013*	0.026*	0.01*	0.019	u
Cn1cnc2c1c(=O)[nH]c(=O)n2C	i	i	i	i	i	-0.36	0.006	0.005	0.03	0.0077	0.02	0.011
CCn1c(SCC(=O)NC(=O)c2ccccc2OC)nc2ccccc21	i	i	i	i	i	x	x	x	x	x	x	x
COc1ccc(-n2c(CCc3ccccc3)nnc2SCC(=O)NCc2ccccc2)cc1	i	i	i	i	i	-2	x	x	x	x	x	x
O=C(CSc1cccc2cccnc12)N1CCCC1	i	i	i	i	i	22*	0.0056	0.033*	0.029	0.026*	0.037*	0.016*
CS(=O)(=O)N(CC(O)CON=C1c2ccccc2-c2ccccc21)c1ccc(F)cc1 (configuration not stated)	i	i	i	i	i	x	0.006	0.0046	0.031	u	0.019	0.01
O=c1c2ccccc2[nH]c(=S)n1Cc1cccs1	i	i	i	i	i	26*	u	0.048*	0.029	0.017*	0.041*	0.012*
O=C1C2Sc3[nH]c(=O)sc3C(c3ccccc3)C2C(=O)N1c1ccc(Cl)cc1 (configuration not stated)	x	i	i	x	i	-9.8*	0.0066	0.013*	0.024*	0.01*	0.011*	0.011
CC1(C)OC(=O)C(=CNc2cccc(O)c2)C(=O)O1	i	i	i	i	i	-0.86	x	x	x	x	x	x
Cc1ccc(Sc2ncccc2NC(=O)c2ccccc2Cl)cc1	i	i	i	i	i	1	x	x	x	x	x	x
O=C(C1CCCN(S(=O)(=O)c2cccc3nsnc23)C1)N1CCc2ccccc2C1 (configuration not stated)	i	i	i	i	i	-3.2*	0.0078	0.0054	0.03	0.0073	0.019	0.011
Cc1cccc(C)c1NC(=O)[C@@]1(CC(=O)O)CC(/C=C/c2ccccc2)=NO1	i	i	i	i	i	x	x	x	x	x	x	x
CCc1ccccc1NC(=O)N1CCCc2ccccc21	i	i	i	i	i	x	x	x	x	x	x	x
O=C1COc2ccc(C(=O)CSc3nnc(-c4cccs4)n3Cc3ccccc3)cc2N1	i	i	i	i	i	x	x	x	x	x	x	x
Cc1ccccc1C(=O)Nc1ccc2c(c1)CCCN2C(=O)c1cccs1	i	i	i	i	i	x	x	x	x	x	x	x
CCn1c(SCC(=O)N2CCN(c3ccccc3)CC2)nc2c([nH]c3ccccc32)c1=O	i	i	i	i	i	x	x	x	x	x	x	x
Cc1cc2[nH]c(=S)[nH]c2cc1C	i	i	i	i	i	0.17	x	x	x	x	x	x
CCC(=O)N1CCc2cc(OC)c(OC)cc2C1COc1ccccc1OC (configuration not stated)	i	x	x	i	x	-5*	0.0055	0.0044	0.03	0.0076	0.02	0.011
Cc1sc2ncnc(SCC(=O)Nc3nc(-c4ccc(F)c(F)c4)cs3)c2c1C	i	i	i	i	i	45*	0.026*	0.078*	0.046*	0.04*	0.072*	0.022*
O=C(O)/C=C/c1cn(Cc2ccccc2)nc1-c1ccc(Cl)cc1	i	i	i	i	i	-4.7*	u	0.006	u	0.0062	0.012*	0.01
C=CCn1c(=N)c(S(=O)(=O)c2ccc(C)c(C)c2)cc2c(=O)n3ccccc3nc21	i	i	i	i	i	x	x	x	x	x	x	x
S=c1[nH]nc(CSCc2ccccc2Cl)n1C1CCCCC1	i	x	x	i	x	27*	0.0057	0.031*	u	0.029*	0.028*	0.02*
COc1ccc(NC2CCCN(C(=O)c3ccccc3N3CCOCC3)C2)cc1OC (configuration not stated)	i	i	i	i	i	x	x	x	x	x	x	x
Cc1ccc(Cn2nnc3c(=O)[nH]c(C4CCN(S(=O)(=O)c5ccc(C)cc5)CC4)nc32)cc1	i	i	i	i	i	x	0.0071	0.0049	0.031	0.008	0.019	0.011
Cc1c(Nc2nc(-c3ccc(Cl)cc3)cs2)c(=O)n(-c2ccccc2)n1C	i	i	i	i	i	-4.5*	0.0065	0.0052	0.024*	0.0058*	0.014*	u
COc1ccc(C)cc1NC(=O)CN(c1ccccc1F)S(C)(=O)=O	i	i	i	i	i	x	0.0081	0.0058	0.03	0.007	0.02	0.009
Cc1cc(C)nc(Nc2nc3ccccc3o2)n1	i	i	i	i	i	0.19	x	x	x	x	x	x
CCn1c(SCC(=O)N2CCC(C)CC2)nc2c1c(=O)n(C)c(=O)n2C	i	i	i	i	i	x	x	x	x	x	x	x
